# Measured values from PMC10392308 (Journal of Enzyme Inhibition and Medicinal Chemistry, 2023).
# Legend:
# tumour tissue = assay: Haematoxylin-eosin staining; assay type: in vivo, nude mice; conditions: compound 2 1 and 2.5 mg/kg, 5-FU 10 mg/kg; vs control group
# How it was run: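 Female Balb/c nude mice (8 weeks) bore HCT116 xenografts from 1×10^8 cells/mL, 0.1 ml in the right armpit, six per group. Dosing was i.p. in 5% DMSO/soybean oil at 5 ml/kg, starting at ~100 mm3, for 20 days, with vehicle controls. Tumours collected after sacrifice and stained with haematoxylin-eosin; nuclei blue, cytoplasm red.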
# TNF-α = assay: ELISA detection of TNF-α in tumour mice; assay type: in vivo, nude mice; conditions: serum, compound 2 1 and 2.5 mg/kg, 5-FU 10 mg/kg, vs control
# How it was run: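 HCT116 xenografts (1×10^8 cells/mL, 0.1 ml, right armpit) in 8-week-old female Balb/c nude mice, six per group. Test compound given i.p. in 5% DMSO/soybean oil (5 ml/kg) from ~100 mm3 tumours for 20 days. At sacrifice, serum held 2 h, spun 1000 × g for 20 min, stored −80 °C. TNF-α measured by mouse ELISA kit, six sera per group, triplicate wells.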
# VEGF [1] = assay: Immunohistochemical detection of VEGF expression in tumour tissue; assay type: in vivo, nude mice; conditions: compound 2 1 and 2.5 mg/kg, 5-FU 10 mg/kg; p < 0.0001 vs control
# HCT116 cancer cells = assay: In vivo anticancer effect in nude mice inoculated with HCT116 cells; set-up: species or system Balb/c nude mice; conditions: for Tumour growth inhibition rate: by tumour weight; for Tumour weight / Tumour volume at the end of the administration: compound 2 2.5 and 1 mg/kg, 5-FU 10 mg/kg; for Tumour weight: p < 0.001 vs control; for Tumour volume at the end of the administration: p < 0.01 vs control
# How it was run: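 Female Balb/c nude mice, 8 weeks old, received 0.1 ml of 1 × 10^8/mL HCT116 cells in the right armpit, six mice per group. At about 100 mm3 tumour, dosing began: i.p., 5 ml/kg, once every two days, vehicle 5% DMSO in soybean oil, with a vehicle group and a 5-FU group. Body weight and tumour diameters were taken every 3 d, with volume = A×B²/2. Inhibition = (1 − mean treated/control tumour weight) × 100%.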
# AGS = assay: MTT antiproliferative assay, AGS; assay type: cell-based; conditions: Homo sapiens, 48 h, read-out: IC50 values, AGS, MTT, 48 h
# VEGF [2] = assay: ELISA for the expression of VEGF in MGC-803 cells; assay type: cell-based, human; conditions: for Effect on the expression of VEGF: MGC-803, 0.1, 0.5, 1 µM, hypoxia or not
# How it was run: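 The hypoxia arm used 100 µM CoCl2·6H2O (1% O2) and was run beside 21% O2 cultures. MGC-803 cells were exposed 24 h to test compound at 0.1, 0.5 or 1 µM, with a 0.1% DMSO blank and a positive control. Supernatants were spun at 1000 × g for 20 min at 4 °C, and VEGF was quantified by human VEGF ELISA kit.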
# MMP-9 = assay: ELISA for the expression of MMP-9 in MGC-803 cells; assay type: cell-based, human; conditions: for MMP-9 expression: control 18.6 ng/ml; for Effect on the expression of MMP-9: MGC-803, 0.1, 0.5, 1 µM
# zebrafish embryos = assay: Zebrafish embryonic acute toxicity test; assay type: in vivo
# How it was run: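 Normally developed embryos at 6 hpf were placed in 24-well plates, six per well, and exposed for three days to test compound at 0.1, 0.15, 0.2, 0.3 and 0.5 μM, with a 0.5% DMSO blank. Hatching (shell without membrane) and death (cardiac arrest) were scored every 24 h. Incubation rate = hatched/total embryos × 100%, and mortality = dead/total × 100%.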
# MGC-803 cells [3] = assay: Apoptosis assay with flow cytometry; assay type: cell-based, human; conditions: MGC-803, 18 h, highest value reached; blank control 8.2
# [4] = Water solubility determination using HPLC; assay type: physicochemical; conditions: 37 °C, thermodynamic from solid
# How it was run: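 […] were sonicated 10 min at 37 °C. After standing 1 h, the clear upper liquid was membrane-filtered and injected on HPLC. Water solubility was calculated from peak area using the regression equation.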
# zebrafish larvae = assay: Zebrafish adult fish; assay type: in vivo; conditions: for Concentrations causing acute toxicity in zebrafish larvae: in vivo
# How it was run: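 Normally developed larvae at 3 dpf were placed in 24-well plates, six per well, and exposed to test compound at 0.1, 0.2, 0.3, 0.4 and 0.5 μM. Mortality was recorded at 24 h and 72 h.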
# HCT-116 = assay: MTT antiproliferative assay, HCT-116; assay type: cell-based; conditions: Homo sapiens, HCT-116, 48 h, read-out: IC50 values, HCT-116, MTT, 48 h
# MGC-803 cells [5] = assay: Cell cycle analysis with flow cytometry; assay type: cell-based, human; conditions: for Cells in G1 phase: DMSO 64.36%; for Phase in which the cell cycle is blocked: MGC-803, 18 h; for Cells in S phase: DMSO 20.59%
smiles,measurement,setting,value
"O=c1[nH]cc(F)c(=O)[nH]1 [5-FU, 5-fluorouracil, reference compound]",Morphological changes in tumour tissue (HE),tumour tissue,tumour tissue structure was seriously damaged and the cell necrosis was obvious
same,TNF-α content of tumour mice,TNF-α,increased the TNF-α content significantly
same,VEGF expression in tumour tissue (immunohistochemistry),VEGF [1],downregulated the VEGF expression significantly
same,Tumour growth inhibition rate,HCT116 cancer cells; 10 mg/kg intraperitoneally,37.02%
same,Tumour weight,HCT116 cancer cells,significantly lower than that in the control group
same,Tumour volume at the end of the administration,HCT116 cancer cells,significantly smaller than that of the control
"CC1=C(O)C(=O)C=C2C1=CC=C1[C@@]2(C)CC[C@@]2(C)[C@@H]3C[C@](C)(C(=O)OCCCO)CC[C@]3(C)CC[C@]12C [Compound 2, 3-Hydroxypropyl (2 R,4aS,6aS,12bR,14aS,14bR)-10-hydroxy-2,4a,6a,9,12b,14a-hexamethyl-11-oxo-1,2,3,4,4a,5,6,6a,11,12b,13,14,14a,14b-tetradecahydropicene-2-carboxylate]",Morphological changes in tumour tissue (HE),tumour tissue,tumour tissue structure was seriously damaged and the cell necrosis was obvious
same,IC50,AGS,0.33 µM
same,VEGF expression,"VEGF [2]; CoCl2-induced hypoxia, 0.1 µM, control 568.1 pg/ml",430.8 pg/mL
same,VEGF expression,"VEGF [2]; CoCl2-induced hypoxia, 0.5 µM, control 568.1 pg/ml",397.5 pg/mL
same,VEGF expression,"VEGF [2]; CoCl2-induced hypoxia, 1 µM, control 568.1 pg/ml",328.8 pg/mL
same,Effect on the expression of VEGF,VEGF [2],inhibited the expression of VEGF in a concentration-dependent manner
same,VEGF expression,"VEGF [2]; normal oxygen conditions, 0.1 µM, control 531.5 pg/ml",514.1 pg/mL
same,VEGF expression,"VEGF [2]; normal oxygen conditions, 0.5 µM, control 531.5 pg/ml",398.1 pg/mL
same,VEGF expression,"VEGF [2]; normal oxygen conditions, 1 µM, control 531.5 pg/ml",352.1 pg/mL
same,MMP-9 expression,"MMP-9; MGC-803, 0.5 µM",10.04 ng/mL
same,MMP-9 expression,"MMP-9; MGC-803, 1 µM",9.64 ng/mL
same,Effect on the expression of MMP-9,MMP-9,inhibited the expression of MMP-9 in MGC-803 cells in a concentration-dependent manner
same,Acute toxicity for zebrafish embryos,zebrafish embryos; 0.1 μM,no acute toxicity
same,Incubation (hatching) rate of zebrafish embryos,zebrafish embryos; 0.15 μM,25%
same,Hatching of zebrafish eggs,zebrafish embryos; 0.2 μM,no eggs hatched
same,Death rate of zebrafish embryos,"zebrafish embryos; 0.5 μM, on the first day",100%
same,Mortality of zebrafish embryos,"zebrafish embryos; 0.5 μM, on the fourth day",100%
same,Overall apoptosis rate (early apoptosis + late apoptosis),MGC-803 cells [3],13%
same,solubility at 1 h,[4],11.8 µg/mL
same,100% mortality concentration,"zebrafish larvae; zebrafish larvae, exposed for 72 h",0.1 µM
same,Concentrations causing acute toxicity in zebrafish larvae,zebrafish larvae,higher than 0.1 μM
same,IC50,HCT-116,0.32 to 0.39 µM
same,TNF-α content of tumour mice,TNF-α,decreased the TNF-α content significantly in a dose-dependent manner
same,VEGF expression in tumour tissue (immunohistochemistry),VEGF [1],downregulated the VEGF expression significantly
same,Cells in G2 phase,"MGC-803 cells [5]; 1 µM, 18 h, MGC-803, DMSO 15.05%",37.01%
same,Cells in G1 phase,"MGC-803 cells [5]; 1 µM, 18 h, MGC-803",44.77%
same,Phase in which the cell cycle is blocked,MGC-803 cells [5],G2 phase
same,Body weight during the treatment period,HCT116 cancer cells; 1 mg/kg,no significant changes of body weight
same,Body weight during the treatment period,HCT116 cancer cells; 2.5 mg/kg,downward trend
same,Mental state of the mice,HCT116 cancer cells; 2.5 mg/kg,depressed
same,Tumour weight,HCT116 cancer cells,significantly lower than that in the control group
same,Tumour volume at the end of the administration,HCT116 cancer cells,significantly smaller than that of the control
same,Tumour growth inhibition rate,HCT116 cancer cells; high-dose 2.5 mg/kg intraperitoneally,55.82%
same,Tumour growth inhibition rate,HCT116 cancer cells; low-dose 1 mg/kg intraperitoneally,50.83%
"CC1=C(O)C(=O)C=C2C1=CC=C1[C@@]2(C)CC[C@@]2(C)[C@@H]3C[C@](C)(C(=O)OCCCCO)CC[C@]3(C)CC[C@]12C [Compound 3, 4-Hydroxybutyl (2 R,4aS,6aS,12bR,14aS,14bR)-10-hydroxy-2,4a,6a,9,12b,14a-hexamethyl-11-oxo-1,2,3,4,4a,5,6,6a,11,12b,13,14,14a,14b-tetradecahydropicene-2-carboxylate]",IC50,HCT-116,0.32 to 0.39 µM
"CC1=C(O)C(=O)C=C2C1=CC=C1[C@@]2(C)CC[C@@]2(C)[C@@H]3C[C@](C)(C(=O)O)CC[C@]3(C)CC[C@]12C [celastrol, Celastrol, reference compound]",Effect on the expression of VEGF,VEGF [2],inhibited the expression of VEGF in a concentration-dependent manner
same,Effect on the expression of MMP-9,MMP-9,inhibited the expression of MMP-9 in MGC-803 cells in a concentration-dependent manner
same,Death rate of zebrafish embryos,zebrafish embryos; 0.2 μM,50%
same,Incubation (hatching) rate of zebrafish embryos,zebrafish embryos; 0.3 or 0.5 μM,zero
same,Incubation (hatching) rate of zebrafish embryos,"zebrafish embryos; exposure concentrations of 0.1, 0.15, and 0.2 μM",more than 75%
same,Overall apoptosis rate (early apoptosis + late apoptosis),MGC-803 cells [3],9.8%
same,solubility at 1 h,[4],6.2 µg/mL
same,Concentrations causing acute toxicity in zebrafish larvae,zebrafish larvae,higher than 0.1 μM
same,Cells in S phase,"MGC-803 cells [5]; 0.1 µM, 18 h, MGC-803",19.18%
same,Cells in S phase,"MGC-803 cells [5]; 1 µM, 18 h, MGC-803",29.41%
same,Cells in G1 phase,"MGC-803 cells [5]; 1 µM, 18 h, MGC-803",52.96%
same,Phase in which the cell cycle is blocked,MGC-803 cells [5],S phase
